Published values gathered from unrelated publications.
Lines come from different studies, so protocols differ.
Method: competition with immobilised ligand
JAK3 JH1: Tyrosine-protein kinase JAK3, JH1 (JAK3, Homo sapiens, UniProt P52333)
JAK3: Tyrosine-protein kinase JAK3 (JAK3, Homo sapiens, UniProt P52333)

The remaining binding of C[C@@H](c1ccc(-n2cnc3c(N)ncnc32)cc1)N1CCc2nn(C)c(Cc3ccccc3)c2C1=O is reported as 96% (JAK3 JH1; binding; 0.1 µM).
For CC1=C(C#N)C(c2ccc3c(c2)c(NC(=O)c2ccccc2C)nn3C)C(C#N)=C(C)N1, the remaining binding was 83% (JAK3 JH1; cell-free assay; 1 µM).
With N[C@@H]1CCN(c2nccc(-c3cnn4ncccc34)n2)C1 the remaining binding was 100% (JAK3 JH1; cell-free assay; 1 µM).
The remaining binding of O=C(c1ccc(Nc2nccc(-c3cc4ccccc4s3)n2)cc1)N1CCC(N2CCCC2)CC1 is reported as 0.4% (JAK3 JH1; binding; 1 µM).
With F[C@@H]1CCN(c2nccc(-c3cnn4ncccc34)n2)C1 the remaining binding was 100% (JAK3 JH1; cell-free assay; 1 µM).
With O=C(NCCCN1CCOCC1)c1ccc(Nc2ncc(Cl)c(-c3ccc(Cl)s3)n2)cc1 the remaining binding was 0.8% (JAK3 JH1; binding; 1 µM).
For COc1cnc(Nc2cccc(S(N)(=O)=O)c2)nc1N1CCN(c2ccccc2)C(=O)C1, the remaining binding was 16% (JAK3 JH1; binding; 1 µM).
For c1cncc(-c2cccc(Nc3nccc(NC4CCCCC4)n3)c2)c1, the remaining binding was 6.4% (JAK3 JH1; binding; 10 µM).
The remaining binding of C[C@@]1(Cc2ccc(C#N)cc2)C(=O)N(c2cc(Cl)cc(Cl)c2)c2ncc(C(=O)NC3(c4nc(C5CCC5)no4)CC3)n21 is reported as 100% (JAK3 JH1; cell-free assay; 1 µM).
CN(CCCC(F)(F)F)c1nccc(-c2cnn3ncccc23)n1 has a remaining binding of 71% (JAK3 JH1; cell-free assay; 1 µM).
The remaining binding of COc1ncc2cc3ccccc3nc2c1C#N is reported as 63% (JAK3 JH1; cell-free assay; 5 µM).
COc1ccc2cc(OCC3(C(=O)O)CN(C(=O)c4ccc(F)cc4)C3)ccc2c1 gave a remaining binding of 100% (JAK3 JH1; cell-free assay; 1 µM).
The remaining binding of CC(C)(C)c1ccc(-c2nc(CBr)nn2-c2cccc(O)c2)cc1 is reported as 65% (JAK3; cell-free assay; 10 µM).
The remaining binding of O=C(NCC1CCOCC1)c1n[nH]cc1NC(=O)c1c(F)cccc1F is reported as 91% (JAK3 JH1; binding; 1 µM).
Nc1c(C(=O)NCc2ccc(C(=O)NCCCC3CCCCC3)cc2)cnn1-c1ccccc1 has a remaining binding of 100% (JAK3 JH1; cell-free assay; 0.1 µM).
CN(C)c1nccc(-c2cnc3ncccn23)n1 gave a remaining binding of 93% (JAK3 JH1; cell-free assay; 1 µM).
O=C(Nc1cccnn1)N1CCC(=Cc2cccc(Oc3ccc(C(F)(F)F)cn3)c2)CC1 has a remaining binding of 100% (JAK3 JH1; cell-free assay; 1 µM).
O=C(c1ccc(Nc2ncc(Cl)c(-c3ccc(Cl)s3)n2)cc1)N1CCC(N2CCCC2)CC1 gave a remaining binding of 0.3% (JAK3 JH1; binding; 1 µM).
With NS(=O)(=O)c1cc(NC(=O)C2(c3ccccc3Cl)CC2)ccc1Oc1cccc(Cl)c1 the remaining binding was 64% (JAK3 JH1; cell-free assay; 1 µM).
With COC(=O)Nc1nc2ccc(C(=O)c3ccccc3)cc2[nH]1 the remaining binding was 29% (JAK3; cell-free assay; 10 µM).
O=S(=O)(NC1CCC(c2cc(F)ccc2F)(S(=O)(=O)c2ccc(Cl)cc2)CC1)C(F)(F)F (stereo not shown) has a remaining binding of 100% (JAK3 JH1; cell-free assay; 1 µM).
C[C@@H]1CN(c2ccc3ncc(-c4ccc5[nH]nc(C6CC6)c5c4)n3n2)C[C@H](C)O1 gave a remaining binding of 11% (JAK3; binding; 0.5 µM).
